Assay results taken from ChEMBL document CHEMBL1138802, “New water-soluble sulfonylphosphoramidic acid derivatives of the COX-2 selective inhibitor cimicoxib. A novel approach to sulfonamide prodrugs” (J Med Chem, 2004).

How the values were obtained:
[1] = Clearance after i.v. administration of 2 mg/kg to Dogs; assay type: ADME, organism-based, Canis lupus familiaris; parameters: dose 2 mg/kg, route intravenous; settings: dog, in vivo, iv
Procedure, shortened: (§1)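 Dogs received the parent sulfonamide iv at 2 mg/kg as a suspension. Parameters (t1/2, AUC/dose in ng h/mL, Cl in mL/h/kg, Vd in mL/kg) were derived from its plasma levels and reported as mean ± deviation.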

[2] = target: T1, Prostaglandin G/H synthase 2 (Rattus norvegicus) (UniProt P35355); experiment: Percentage inhibition of rat carrageenan-induced paw edema after iv administration at 3 mg/kg; assay type: functional, organism-based; parameters: dose 3 mg/kg
T1 sequence (whole entry): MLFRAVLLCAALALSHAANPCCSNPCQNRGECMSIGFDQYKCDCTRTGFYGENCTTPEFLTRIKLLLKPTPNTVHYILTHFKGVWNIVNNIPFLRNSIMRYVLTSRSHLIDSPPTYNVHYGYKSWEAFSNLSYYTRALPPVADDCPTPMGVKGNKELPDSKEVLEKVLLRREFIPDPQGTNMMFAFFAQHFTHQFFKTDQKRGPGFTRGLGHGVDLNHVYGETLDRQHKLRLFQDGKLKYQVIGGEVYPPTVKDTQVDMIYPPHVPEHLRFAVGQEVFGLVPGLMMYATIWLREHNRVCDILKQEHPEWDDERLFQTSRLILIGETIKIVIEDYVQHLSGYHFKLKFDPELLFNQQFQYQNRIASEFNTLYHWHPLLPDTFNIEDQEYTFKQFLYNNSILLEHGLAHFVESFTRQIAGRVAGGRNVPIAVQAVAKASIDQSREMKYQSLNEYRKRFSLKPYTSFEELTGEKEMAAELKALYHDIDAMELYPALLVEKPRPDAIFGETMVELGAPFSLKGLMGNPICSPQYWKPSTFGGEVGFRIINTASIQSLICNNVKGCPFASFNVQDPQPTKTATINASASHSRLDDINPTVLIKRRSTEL
Procedure, shortened: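 Male Sprague–Dawley rats (150–175 g) were dosed iv at 3 mg/kg in PBS (1 mL/kg) 10 min before intraplantar injection of 0.1 mL 1% λ-carrageenan into the hindpaw. Paw volume was measured by water-displacement plethysmometry before and 1, 2, 3 and 4 h after treatment. % inhibition was calculated from the AUC of treated versus control animals.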

[3] = Area under curve after i.v. administration of 2 mg/kg to Dogs; assay type: ADME, organism-based, Canis lupus familiaris; parameters: dose 2 mg/kg, route intravenous; settings: dog, in vivo, iv; procedure, shortened: as §1
[4] = Half life after i.v. administration of 2 mg/kg to Dogs; assay type: ADME, organism-based, Canis lupus familiaris; parameters: dose 2 mg/kg, route intravenous; settings: dog, in vivo, iv; procedure, shortened: as §1
[5] = Volume of distribution after i.v. administration of 2 mg/kg to Dogs; assay type: ADME, organism-based, Canis lupus familiaris; parameters: dose 2 mg/kg, route intravenous; settings: dog, in vivo, iv; procedure, shortened: as §1
[6] = Area under curve after i.v. administration of 1 mg/kg to Dogs; assay type: ADME, organism-based, Canis lupus familiaris; parameters: dose 1 mg/kg, route intravenous; settings: dog, in vivo, iv
Procedure, shortened: (§2)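 Dogs received the water-soluble phosphoramidic acid prodrug iv at 1 mg/kg as a solution. Parameters (t1/2, AUC/dose in ng h/mL, Cl in mL/h/kg, Vd in mL/kg) were derived from plasma levels of the released parent sulfonamide and reported as mean ± deviation.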

[7] = Clearance after i.v. administration of 1 mg/kg to Dogs; assay type: ADME, organism-based, Canis lupus familiaris; parameters: dose 1 mg/kg, route intravenous; settings: dog, in vivo, iv; procedure, shortened: as §2
[8] = Volume of distribution after i.v. administration of 1 mg/kg to Dogs; assay type: ADME, organism-based, Canis lupus familiaris; parameters: dose 1 mg/kg, route intravenous; settings: dog, in vivo, iv; procedure, shortened: as §2

Row | clearance [1] [mL/min/kg] | inhibition [2] [%] | AUC/dose [3] [ng·h/mL] | half-life [4] [h] | Vd [5] [L/kg] | AUC/dose [6] [ng·h/mL] | clearance [7] [mL/min/kg] | Vd [8] [L/kg] | SMILES
1 | 4.87 | 34.8 | 3253.4 | 5 | 2.12 | – | – | – | COc1ccc(-c2c(Cl)ncn2-c2ccc(S(N)(=O)=O)cc2)cc1F [CIMICOXIB]
2 | – | 32.6 | – | – | – | – | – | – | CCC(=O)NS(=O)(=O)c1ccc(-c2c(-c3ccccc3)noc2C)cc1
3 | – | 34.8 | – | 4.9 | – | 3641.1 | 4.55 | 1.86 | COc1ccc(-c2c(Cl)ncn2-c2ccc(S(=O)(=O)NP(=O)(O)O)cc2)cc1F
